In PMC5698725 (Chemistry (Weinheim an Der Bergstrasse, Germany), 2017):

Key:
[1] = High-throughput metabolic stability assay, human liver microsomes; type: in vitro ADME; settings: predicted from in vitro metabolic stability
Summary of the method: (§1)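 Predicted hepatic metabolic clearance from a high-throughput metabolic stability assay. Systems: pooled human, rat or mouse liver microsomes, or freshly harvested rat hepatocytes. Output is predicted blood clearance (CLb) in L h−1 kg−1.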

[2] = High-throughput metabolic stability assay, mouse liver microsomes; type: in vitro ADME; settings: predicted from in vitro metabolic stability
Summary of the method: as §1

[3] = tested on: freshly harvested rat hepatocytes (rHep); test: High-throughput metabolic stability assay, rat hepatocytes; type: in vitro ADME; settings: predicted from in vitro metabolic stability
Summary of the method: as §1

[4] = Bidirectional Caco2 permeability assay; type: in vitro ADME; settings: human, Caco-2
Caco2 = test: Bidirectional Caco2 permeability assay; type: in vitro ADME; settings: Caco2, P app B–A/P app A–B
Hydrolytic stability = type: physicochemical
Summary of the method: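 Test compound stirred for 24 hours in buffers: pH 2.0 and pH 4.5 citrate, pH 6.5 and pH 7.4 phosphate-buffered saline, pH 8.0 sodium borate. Hydrolytic stability is expressed as percent test compound recovered at 24 h.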

[5] = High-throughput metabolic stability assay, rat liver microsomes; type: in vitro ADME; settings: predicted from in vitro metabolic stability
Summary of the method: as §1

- CLb hLMs (predicted blood clearance) [1]: 0.04 L/h/kg
- CLb mLMs (predicted blood clearance) [2]: 1.1 L/h/kg
- CLb rHep (predicted blood clearance) [3]: 3.6 L/h/kg
- Papp A→B [4]: 37.8 ×10⁻⁶ cm/s
- efflux ratio [4]: 0.59
- efflux ratio (Caco2): no evidence of efflux
- Recovered test compound (hydrolytic stability) (Hydrolytic stability; all tested pH values (2.0–8.0), 24 hours with stirring): 100%
- recovery at 24 h (Hydrolytic stability; citrate buffer, pH 2): 100%
- recovery at 24 h (Hydrolytic stability; citrate buffer, pH 4.5): 100%
- recovery at 24 h (Hydrolytic stability; phosphate-buffered saline, pH 6.5): 100%
- recovery at 24 h (Hydrolytic stability; phosphate-buffered saline, pH 7.4): 100%
- recovery at 24 h (Hydrolytic stability; sodium borate buffer, pH 8): 100%
- CLb rLMs (predicted blood clearance) [5]: 3.0 L/h/kg
SMILES: N=S(=O)(c1ccccc1)N1CCCCC1 (stereo not shown) [2 a, 1 ‐(S‐Phenylsulfonimidoyl)piperidine]
